The source made the active and inactive calls. No cut-off for these calls is given here.
Tests used:
[1] = test system: MCF7; test: Antiproliferation activity against human MCF7 cells assessed as inhibition of cell proliferation at 10 uM by MTT assay relative to control; type: functional
Summary of the method: (§1)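 Cells grown at 37°C in high-glucose DMEM with 10% FBS, 2 mM L-glutamine and 1% penicillin–streptomycin. Compounds, dissolved in DMSO, were added at 80% confluency, with DMSO-only and untreated wells as controls. MTT in PBS was then added for 2 h at 37°C. Formazan was dissolved in DMSO and read at 550 nm, with viability expressed relative to control cells set as 100%.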

[2] = test system: MCF7; test: Antiproliferation activity against human MCF7 cells assessed as inhibition of cell proliferation at 1 uM by MTT assay relative to control; type: functional; summary of the method: as §1

Structure (SMILES)	inhibition [1]	inhibition at 1 µM [2]
S=c1[nH]nc(Cn2c(-c3ccc(OCc4ccccc4)c(OCc4ccccc4)c3)nc3ccccc32)n1CCN1CCOCC1	inactive	–
C#Cc1cccc(Nc2ncnc3cc(OCCOC)c(OCCOC)cc23)c1 [ERLOTINIB]	–	60%

— ChEMBL document CHEMBL4346713, “Design, synthesis and docking studies of benzimidazole derivatives as potential EGFR inhibitors” (2019)
